Wee1 degr inh: blocks degradation of human Wee1 kinase. P30291. reporter increase, % at 5 µM. 1.2% of 220,000 active. HeLa Luc-Wee1K328M stability, luciferase luminescence; 100% = proteasome inhibitor MG132 effect;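 active = activation above the mean of all tested compounds plus 3 SD, set per screening run, cut at about 8.8% in these data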;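 note: cells exposed to compound for 20 h before luminescence read; 0% = DMSO alone and 100% = MG132 at 30 µM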
Mdm2 ligase inh: inhibitors of human Mdm2 E3 ubiquitin ligase; 0.11% of 210,000 active; Q00987; cell-based MDM2 ubiquitination luciferase reporter, 2 h; 0 = plate control, 100 = twice control, blank-subtracted; signal enhancement, % at 5 µM;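 active = signal enhancement of 30% or more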;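 note: luminescence tracks abundance of the self-degrading MDM2-luciferase fusion protein; higher signal means inhibition of MDM2 E3 ligase activity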
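Material: stable MDM2–luciferase fusion reporter cells / Quantity: 2000 cells/well / Dosing: single 5 µM compound dose, 0.2% final DMSO / Buffer or medium: DMEM / Schedule: 4 h cell settling then 2 h compound exposure, 37 °C / Detection: luminescence with SteadyLite reagent, 15 min at room temperature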
p97 inhibitor: inhibitors of human p97 ATPase; P55072; recombinant p97 ATPase, Kinase-Glo ATP luminescence, 3 h; inhibition, % at 8 µM; 0.42% of 220,000 active; AID 1481; in the data active = inhibition above about 15%;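 note: 0% = DMSO vehicle and 100% = wells lacking enzyme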
NF-kB neuron act: raises NF-kB expression in human neuronal cells; NF-kB reporter expression; active compounds read high; fold change at 12.5 µM; 1.6% of 190,000 active; AID 1239; in the data active = fold change above about 3.3
STAT1 activator: STAT1 signaling activation | NIH 3T3 STAT1-luciferase reporter, IFN-gamma, luminescence; 100% = IFN-gamma alone, no compound | activation (% of control), % at 5.5 µM | 2.6% of 200,000 active | AID 932;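 active = activation above the screen-wide mean activation plus 3 SD, cut at about 130% in these data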;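 note: raw ratio to IFN-gamma control signal so 100% means no change and 0% no light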
APP 5'UTR act: activates APP 5'UTR luciferase reporter. SH-SY5Y APP 5'UTR luciferase reporter, luminescence; zero percent = DMSO vehicle wells. activation, % at 2 µM. 1% of 190,000 active. AID 1276;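 active = activation above a set limit, based on mean plus 3 SD of controls, cut at about 140% in these data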
Active calls of the source: *; nt = no result given. This is a sample that favours compounds with a hit; in the whole collection about 4.6% have one here.

SMILES | Wee1 degr inh | Mdm2 ligase inh | p97 inhibitor | NF-kB neuron act | STAT1 activator | APP 5'UTR act
CCc1nnc(NC(=O)CSc2ccc(-c3nc4ccc(C)cc4[nH]3)cn2)s1 | 1 | -15 | -4 | 2.8 | 115 | 138*
Cc1[nH]c2ccccc2c1C(=O)CSc1ccccc1 | -3 | -4 | 1 | 1.1 | 111 | 42
CCOc1ccc(Nc2nnc(Cc3ccc(OC)cc3)c(=O)[nH]2)cc1 | -1 | -13 | -1 | 1.2 | 98 | -12
CCC(C(=O)NC1CCCCC1)N(Cc1cccs1)C(=O)c1snc(C(N)=O)c1N (centres undefined) | 9.8* | -2 | 0 | 0.57 | 96 | 3
COc1cccc(-c2nc(-c3ccc(NC(=O)c4cccnc4)cc3)no2)c1 | 2 | 8 | 8 | 1 | 102 | 2
Cc1ccc(-c2cnc3cc(C)nn3c2)cc1 | 3 | -49 | -1 | 5.7* | 80 | 147*
COc1ccc(NC(=O)c2ccc3c(c2)OCO3)cc1[N+](=O)[O-] | 7 | -6 | 6 | 1.2 | 139* | 37
CCOC(=O)CCC(=O)NNC(=O)COc1ccc(C(C)C)cc1Br | 2 | nt | 5 | nt | 105 | 1
COc1ccc2c(C)cc(N3CCOCC3)nc2c1 | -1 | -2 | 5 | 1.7 | 115 | 18
O=C1c2ccccc2C(=O)C1c1ccnc2ccccc12 | 11* | -74 | 2 | nt | 61 | 146*
COc1ccccc1C(=O)N/C(=C/c1ccc(Br)cc1)C(=O)N1CCCC1 | 4 | -3 | -1 | 0.77 | 91 | 11
CCCCN(CC)CCNC(=O)CN(C)S(=O)(=O)c1ccc2c(c1)c(=O)n(C)c(=O)n2C | 0 | -4 | 15* | 1.1 | 104 | 19
O=C(CSCc1ccc(Cl)cc1)N1CCOCC1 | -2 | 3 | 1 | 1.4 | 110 | -3
Cc1cc(SCC(=O)OCC(=O)NCC2CCCO2)c(C)cc1Br (centres undefined) | 0 | 2 | -5 | 1.1 | 92 | 10
COc1ccc(C(=O)N[C@H](C(=O)Nc2nc3ccccc3[nH]2)C(C)C)cc1 | 9.0* | -27 | -4 | 1 | 126 | -77
COc1ccc(-c2nnc(NC(=O)C(C)C)s2)c(OC)c1 | 2 | -10 | -1 | 1.4 | 133* | 17
O=c1cc(-c2ccncc2)oc2ccccc12 | 2 | -21 | 3 | 1.1 | 103 | 15
S=c1[nH]nc(C2CCCCC2)o1 | 1 | -7 | 3 | 0.98 | 98 | 61
Cc1ccc(O)c(-c2cc(-c3ccccc3F)[nH]n2)c1 | 3 | -9 | 1 | 4.3* | 109 | 40
CCOC(=O)/C(=C\c1ccccc1)C(=O)c1cc(C(C)=O)c(Nc2ccccc2)s1 | -1 | 5 | -2 | 9.7* | 79 | -11
O=C(NC1(O)C(=O)c2ccccc2C1=O)c1ccccc1 | 6 | 10 | 9 | 0.75 | 102 | 9
Cn1cc(C(=O)Nc2ccc3c(c2)CCC3)cn1 | 0 | 7 | 4 | 0.99 | 111 | 42
CCN(CC)c1ccc(/C=N/N2CCOCC2)cc1 | -1 | -46 | 4 | 3.2 | 139* | 48
CCc1ccccc1-n1nnnc1-c1cnccc1C(F)(F)F | 1 | -14 | 0 | nt | nt | nt
CC(C)(C)c1ccc(S(=O)(=O)N2CCSC2)cc1 | 0 | -7 | 4 | 1.1 | 96 | 11
COc1cc(C=O)ccc1OCCCOc1ccc([N+](=O)[O-])cc1 | 9.9* | nt | -5 | 0.89 | 95 | -15
O=C(O)c1cccc(-c2nnn(Cc3ccccc3Cl)n2)c1 | 1 | -58 | 2 | 4.2* | 67 | 21
COc1cc(SC)ccc1C(=O)Nc1nccs1 | -1 | -43 | -2 | 1 | 70 | 190*
Cc1c(C(=O)Nc2ccccn2)oc2ccccc12 | 7 | -35 | 0 | 4.5* | 124 | 153*

High-throughput results (PubChem)
